What all share (format): functional
Assay [1] concerns Mus musculus. Description: In vitro effect on CF1 male mouse on phosphatidate phosphohydrolase after 16 days at a dose of 60 (mg/kg)/day. In a few lines: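 CF1 male mice dosed ip daily for 16 days, drug suspended in 1% carboxymethylcellulose; liver taken as 10% homogenate in 0.25 M sucrose + 0.001 M EDTA. Phosphatidate phosphohydrolase measured as inorganic phosphate released from phosphatidic acid after 30 min, developed with ascorbic acid/ammonium molybdate, read at 820 nm. Expressed as % of 1% CMC vehicle control; N = 6.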

Assay [2] has as its system Mus musculus. Description: In vitro effect on CF1 male mouse onAc-CoA carboxylase after 16 days at a dose of 20 (mg/kg)/day. As to conditions: in the assay text read “In vivo” for “In vitro”. In outline: (§1)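 Mice (CF1 males) given agent ip daily for 16 days in 1% carboxymethylcellulose; liver 10% homogenate in 0.25 M sucrose + 0.001 M EDTA. Acetyl-CoA carboxylase first polymerized 30 min at 37 °C, then incubated 30 min at 37 °C with sodium [14C]bicarbonate (41.0 mCi/mmol); incorporated label counted. Activity as % of vehicle control; N = 6.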

For assay [3], the system named is Mus musculus. Description: Effect on Serum cholesterol levels on Hyperlipidemic induced mice After 14 days dosing. In a few lines: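 Mice fed atherogenic diet for 2 weeks to raise serum lipids, then given drug at 20 (mg/kg)/day ip for a further 2 weeks; serum cholesterol and triglyceride measured after the diet and after 14 days dosing; n = 6; compared with 1% CMC and diet-only controls; % control.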

Assay [4] relates to Mus musculus. Description: Effect on Serum cholesterol levels on CF1 male mice at a dose of 100 (mg/kg)/day after 16 days. In a few lines: (§2)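 CF1 male mice (~25 g), drug suspended in 1% carboxymethylcellulose in water, given ip daily for 16 days; n = 6; vehicle control. Tail-vein blood on days 9 and 16, serum cholesterol by modified Liebermann–Burchard reaction; day-14 serum triglyceride by commercial kit; expressed as % control.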

The test system of assay [5] is Rattus norvegicus. Description: Effect on Chylomicrons of Triglycerides Holtzman rats after 14 days administration. In a few lines: (§3)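 Holtzman male rats (~400 g) given drug at 20 (mg/kg)/day for 14 days; on day 14 blood taken from the abdominal aorta and serum separated by centrifugation at 3500 rpm; lipid and protein content of the lipoprotein fractions measured.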

The species entered for assay [6] is Mus musculus. Description: In vitro effect on CF1 male mouse on Ac-CoA synthetase. In outline: (§4)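 In vitro test on 10% CF₁ male mouse liver homogenate (0.25 M sucrose, 0.001 M EDTA) with 2.5 μmol test drug. Assays: acetyl-CoA synthetase and citrate lyase as hydroxamate at 540 nm, 30 min, 37 °C; citrate exchange from [¹⁴C]citrate-loaded mitochondria after 10 min with drug; side-chain oxidation by ¹⁴CO₂ from [26-¹⁴C]cholesterol, 18 h, 37 °C; acetyl-CoA carboxylase by [¹⁴C]bicarbonate fixation after 30 min polymerization then 30 min at 37 °C.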

Assay [7] deals with Mus musculus. Description: Effect on Serum cholesterol levels on CF1 male mice at a dose of 20 (mg/kg)/day after 16 days. In a few lines: as §2
For assay [8], the species on record is Mus musculus. Description: In vitro effect on CF1 male mouse on Citrate lyase. In a few lines:
as §4

Assay [9] deals with Rattus norvegicus. Description: Effect on low density Triglycerides Holtzman rats after 14 days administration. In outline: as §3
In assay [10] the test system is Mus musculus. Description: Effect on neutral lipids from CF1 male mice after 16 days at a dose of 20 (mg/kg/day). In outline:
(§5)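 Dosing was ip in CF₁ male mice (~25 g) for 16 days, with compound suspended in 1% carboxymethylcellulose. Liver was then taken and homogenised to 10% in 0.25 M sucrose with 0.001 M EDTA. Lipid was extracted from a 2 mL aliquot by the Folch and Bligh–Dyer methods and total mg of lipid was weighed. Cholesterol (Liebermann–Burchard), triglycerides (kit), neutral lipids and phospholipids were then measured; N = 6; reported as % of vehicle control.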

The test system of assay [11] is Rattus norvegicus. Description: Effect on Serum triglceride levels on Holtzman rats at a dose of 20 (mg/kg)/day after 14 days. In outline:
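Holtzman male rats (~200 g) dosed orally by intubation needle daily for 16 days, drug suspended in 1% carboxymethylcellulose; n = 6; vehicle control. Tail-vein serum cholesterol on days 9 and 16 by modified Liebermann–Burchard reaction; day-14 serum triglyceride by commercial kit; % control.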

The test system of assay [12] is Mus musculus. Description: In vitro effect on CF1 male mouse onAc-CoA carboxylase after 16 days at a dose of 60 (mg/kg)/day. In a few lines: as §1
Assay [13] has as its system Mus musculus. Description: Effect on triglycerides from CF1 male mice after 16 days at a dose of 60 (mg/kg/day). In a few lines:
as §5

Each structure is given as a SMILES string.

The record followed here is ChEMBL document CHEMBL1122328, “Hypolipidemic activity of phthalimide derivatives. 2. N-phenylphthalimide and derivatives” (1983).

`CC(=O)c1ccccc1N1C(=O)c2ccccc2C1=O`: the Control in the assay on Mus musculus [1] was determined as 98%; in the assay on Mus musculus [2], 41%; in the assay on Mus musculus [3], 118%; in the assay with Mus musculus [4], 26%; in the assay with Rattus norvegicus [5], 41%; in the assay listed under Mus musculus [6] it was 63%. Also, the Control in the assay listed under Mus musculus [8] is given as 62%; in the assay with Rattus norvegicus [9], 52%; in the assay with Mus musculus [10], 65%; with Rattus norvegicus [11], 61%; in the assay on Mus musculus [12], 57%; with Mus musculus [13], 100%. Besides, in the assay on Mus musculus [7], the “Serum cholesterol (% of control)” value is given as 43%.
